How the values were obtained:
Rattus norvegicus [1] = assay: Analgesic activity on peroral administration against Scald induced pain in rat paw; format: functional; conditions: for ED50: Rattus norvegicus, po, read-out: ID50 (the source's name)
Procedure, shortened: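 Male Wister Imamichi rats (~100 g), fasted 16 h. A hind paw was scalded at 57 °C for 6 s, then restimulated at 40 °C for 5 s. Compounds at 58–0.23 mg/kg in 0.5% tragacanth were given orally 2 h after scalding. Paw-lifting time over 30 s was recorded 1 and 2 h post-dose, and the mean used for % inhibition and ID50.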

Rattus norvegicus [2] = assay: Antiinflammatory activity on peroral administration against carrageenan paw edema; format: functional; conditions: po, read-out: ID50 (the source's name)
Procedure, shortened: (§1)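 Compound given; 30 min later 1% carrageenan in saline injected subcutaneously into the hind-paw plantar region. Paw volume measured just before and 3 h after carrageenan. ID50 from a least-squares regression line of percent inhibition against dose.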

Cavia porcellus [3] = assay: Antipyretic activity on peroral administration against LPS-induced fever in guinea pig.; format: functional; conditions: po, read-out: ID50 (the source's name)
Procedure, shortened: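 Female Hartley guinea pigs (300–350 g), fasted 16 h. Fever induced with E. coli LPS at 1 µg/kg i.v. Compounds were dosed at 6.3–0.23 mg/kg. Rectal temperature was taken 1 and 2 h after dosing and the mean used. ID50 by least-squares regression of % inhibition on dose.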

Rattus norvegicus [4] = assay: Analgesic activity on peroral administration against scald induced pain in rat paw; format: functional; conditions: po, read-out: ID50 (the source's name)
Procedure, shortened: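 Male Wister Imamichi rats (about 100 g), fasted 16 h, had one hind paw scalded in 57 °C water for 6 s, then re-dipped in 40 °C water for 5 s. Oral dosing in 0.5% tragacanth (58–0.23 mg/kg) followed 2 h after scalding. Paw-lifting time within 30 s was scored 1 and 2 h post-dose. The mean of the two readings gave percent inhibition and ID50.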

Rattus norvegicus [5] = assay: Antiinflammatory activity on peroral administration in rat determined by Randall-Slelitto test; format: functional; conditions: po
Procedure, shortened: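 Fasted male Wister Imamichi rats (60–90 g) received 20% brewer's yeast in the right hind paw. After 4 h, rats with pressure pain threshold below 10×30 g were dosed at 50–0.05 mg/kg. Animals were counted effective if the threshold rise exceeded twice the unmedicated control. ED50 by Litchfield–Wilcoxon.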

Rattus norvegicus [6] = assay: Gastric lesion activity on peroral administration in rat.; format: functional; conditions: po
Procedure, shortened: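 Male Wister Imamichi rats (~120 g), fasted 16 h, dosed at 20–2.5 mg/kg. Killed 3.5 h later; stomachs opened along the greater curvature and rinsed with saline. Dark brown lesions of 0.5 mm length were counted under a stereomicroscope.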

Cavia porcellus [7] = assay: Analgesic activity on peroral administration against Bradykinin induced pain in guinea pig paw; conditions: po
Rattus norvegicus [8] = assay: Antiinflammatory activity on peroral administration against adjuvant arthritis in rat.; format: functional; conditions: po, read-out: ID50 (the source's name)
Procedure, shortened: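 Female Lewis rats (160–200 g) received complete Freund adjuvant (heat-killed M. tuberculosis, 1 mg/mL in liquid paraffin) in the right hind paw. Dosing was 5.0–0.04 mg/kg once daily, days 0–20. Injected-paw swelling was measured by water displacement (day before vs day 21), as % inhibition versus untreated control. ID50 by least-squares regression.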

Rattus norvegicus [9] = assay: Antiinflammatory activity on peroral administration against carrageenan induced rat paw edema.; format: functional; conditions: po, read-out: ID50 (the source's name); procedure, shortened: as §1

SMILES	ED50 (Rattus norvegicus [1]) [mg/kg]	ED50 (Rattus norvegicus [2]) [mg/kg]	further results
CC(C(=O)O)c1ccc(CC2CCC/C2=N/O)cc1 (stereo not given)	4.9	1.3	
O=C(O)Cc1ccc(CC2CCC/C2=N/O)cc1 (stereo not given)	15	24.8	
CC(C(=O)O)c1ccc(CC2CCCCC2=O)cc1 (stereo not given)	9.1	1.2	
CC(C(=O)O)c1ccc(/C=C2\CCCCCC2=O)cc1 (stereo not given)	> 100	> 100	
CC(C(=O)O)c1ccc(CC2CCCCCC2=O)cc1 (stereo not given)	> 100	> 100	
O=C(O)Cc1ccc(CC2CCCC/C2=N/O)cc1 (stereo not given)	31.1	23.5	
CC(C(=O)O)c1ccc(CC2CCCC2)cc1 (stereo not given)	5.1	> 100	
CC(C(=O)O)c1ccc(CC2CCCC/C2=N/O)cc1 (stereo not given)	3.6	1.4	
O=C(O)Cc1ccc(CC2CCCC2=O)cc1 (stereo not given)	23	9.1	
CC(C(=O)O)c1ccc(/C=C2\CCCC2=O)cc1 (stereo not given)	1.3	1.5	
CC(C(=O)O)c1ccc(CC2CCCCC/C2=N/O)cc1 (stereo not given)	> 100	> 100	
O=C(O)Cc1ccc(CC2CCCCC2=O)cc1 (stereo not given)	53.8	45.7	
CC(C)Cc1ccc(C(C)C(=O)O)cc1 (stereo not given) [IBUPROFEN]	15.9		
COc1ccc2c(c1)c(CC(=O)O)c(C)n2C(=O)c1ccc(Cl)cc1 [INDOMETHACIN]	3.5	2.2	ED50 (Cavia porcellus [3]): 9.5 mg/kg; ED50 (Rattus norvegicus [4]): 3.5 mg/kg; ED50 (Rattus norvegicus [5]): 2.8 mg/kg; UD50 (Rattus norvegicus [6]): 6.4 mg/kg; ED50 (Cavia porcellus [7]): 8.3 mg/kg
CC(C(=O)[O-])c1ccc(CC2CCCC2=O)cc1.[Na+] (stereo not given) [LOXOPROFEN SODIUM]	0.76	1.2	ED50 (Cavia porcellus [3]): 0.76 mg/kg; ED50 (Rattus norvegicus [5]): 0.13 mg/kg; ED50 (Rattus norvegicus [8]): 0.59 mg/kg; UD50 (Rattus norvegicus [6]): 16.1 mg/kg; ED50 (Cavia porcellus [7]): 0.4 mg/kg
CC(C(=O)O)c1ccc(CC2CCCC2=O)cc1 (stereo not given) [LOXOPROFEN]	0.8	1.7	
CC(C(=O)O)c1ccc(/C=C2\CCCCC2=O)cc1 (stereo not given) [PELUBIPROFEN]	1.8	0.9	ED50 (Cavia porcellus [3]): 1.5 mg/kg; ID50 (Rattus norvegicus [1]): 1.7 mg/kg; ED50 (Rattus norvegicus [5]): 0.94 mg/kg; ED50 (Rattus norvegicus [8]): 0.06 mg/kg; ED50 (Rattus norvegicus [9]): 1.2 mg/kg; UD50 (Rattus norvegicus [6]): 14.3 mg/kg; ED50 (Cavia porcellus [7]): 4.5 mg/kg
